In ChEMBL document CHEMBL4130343, “Design, synthesis, and evaluation of benzofuran derivatives as novel anti-pancreatic carcinoma agents via interfering the hypoxia environment by targeting HIF-1α pathway” (Eur J Med Chem, 2017):
Active and inactive are the calls of the source. The rule behind the calls is not given here.

Assays:
PANC-1 [1] = assay: Induction of apoptosis in human PANC1 assessed as decrease in PARP levels at 0.1 to 1 uM after 24 hrs by Western blot method; format: functional, cell-based
Procedure, shortened: (§1)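 PANC-1 cells were treated with graded compound concentrations for 24 h, then lysed. Proteins were separated by SDS-PAGE and blotted to PVDF. Blots were probed for PARP, cleaved PARP, caspase-3, cleaved caspase-3, caspase-9 and cleaved caspase-9, with GAPDH as loading control, and read by infrared imaging. Bands were quantified by densitometry as ratios normalized to GAPDH.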

PANC-1 [2] = assay: Antitumor activity against human PANC1 cells xenografted in nude mouse assessed as inhibition of tumor weight at 15 mg/kg, ip administered every 2 days for 21 days relative to vehicle-treated control; format: functional; details: PANC-1, ip
Procedure, shortened: (§2)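 Female nude mice received 1×10^7 PANC-1 cells subcutaneously in the right flank. After 4 weeks, mice bearing tumors averaging 100 mm³ were randomized into five groups. Dosing was 15, 30 or 60 mg/kg i.p. every two days for 21 days. Tumor volume = width² × length/2; tumors were weighed at sacrifice, and body weight was monitored.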

PANC-1 [3] = assay: Induction of apoptosis in human PANC1 cells assessed as late apoptotic cells at 0.1 uM after 24 hrs by annexin V/propidium iodide staining-based flow cytometric method (reference value: 2.65%); format: functional
[4] = molecular target: Hypoxia-inducible factor 1-alpha (Homo sapiens) (UniProt Q16665); assay: Inhibition of HIF-1alpha (unknown origin) expressed in HEK293 cells under hypoxia condition after 24 hrs by luciferase reporter gene assay; format: cell-based
Procedure, shortened: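 HEK293 cells were co-transfected with HRE-luciferase and pRL-SV40 plasmids for 6 h. Cells were then treated with compound under hypoxia (1% O₂, 94% N₂, 5% CO₂, 37 °C) for 24 h. Activity was read by dual-luciferase assay on a luminometer.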

PANC-1 [5] = assay: Induction of apoptosis in human PANC1 cells assessed as viable cells at 0.1 uM after 24 hrs by annexin V/propidium iodide staining-based flow cytometric method (reference value: 89.5%); format: functional; details: PANC-1, 24 h, read-out: Activity
MCF7 = assay: Antiproliferative activity against human MCF7 cells after 48 hrs by MTT assay; format: functional, cell-based; details: MCF7, 48 h
Procedure, shortened: (§3)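 Cells were seeded at 5×10^5 cells/mL overnight and exposed to graded compound concentrations for 48 h. MTT (5 mg/mL stock) was added for 4 h at 37 °C, and formazan was dissolved in DMSO. Absorbance was read at 570 nm. IC₅₀ was fitted from the curves; values are mean ± SD, n = 3.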

[6] = AUC (0 to t) in rat at 10 mg/kg, ip after 0.083 to 24 hrs by LC-MS/MS method; format: ADME, organism-based; set-up: dose 10 mg/kg, time 0.083-24 hr, route intraperitoneal; details: in vivo
HCT-116 [7] = assay: Antiproliferative activity against p53-deficient human HCT116 cells after 48 hrs by MTT assay; format: functional, cell-based; details: HCT-116, 48 h; procedure, shortened: as §3
[8] = Plasma concentration in rat at 10 mg/kg, ip after 36 hrs by LC-MS/MS method; format: ADME, organism-based
Procedure, shortened: (§4)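 Rats, n = 6 per group, each given a single 10 mg/kg dose. Blood was collected into heparinized tubes and centrifuged at 4 °C and 8000 rpm for 5 min. Plasma was analysed by LC–MS/MS.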

PANC-1 [9] = assay: Antitumor activity against human PANC1 cells xenografted in nude mouse assessed as inhibition of tumor weight at 30 mg/kg, ip administered every 2 days for 21 days relative to vehicle-treated control; format: functional; details: PANC-1, ip; procedure, shortened: as §2
Mus musculus = assay: Toxicity in nude mouse xenografted with human PANC1 cells assessed as effect on quality of life at 15 to 60 mg/kg, ip administered every 2 days for 21 days measured during compound dosing; format: organism-based; details: in vivo
Procedure, shortened: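 Female nude mice were implanted s.c. in the right flank with 1×10^7 PANC-1 cells. After 4 weeks, mice with tumours averaging 100 mm³ were randomized into five groups. They were dosed i.p. at 15, 30 or 60 mg/kg every two days for 21 days and monitored for toxicity, tumour growth and body weight.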

PANC-1 [10] = assay: Antitumor activity against human PANC1 cells xenografted in nude mouse assessed as decrease in tumor volume at 15 to 60 mg/kg, ip administered every 2 days for 21 days; format: functional, organism-based; procedure, shortened: as §2
PANC-1 [11] = assay: Induction of apoptosis in human PANC1 cells assessed as dead cells at 2 uM after 24 hrs by annexin V/propidium iodide staining-based flow cytometric method (reference value: 0.60%); format: functional
PANC-1 [12] = assay: Induction of apoptosis in human PANC1 cells assessed as viable cells at 1 uM after 24 hrs by annexin V/propidium iodide staining-based flow cytometric method (reference value: 89.5%); format: functional; details: PANC-1, 24 h, read-out: Activity
BXPC-3 = assay: Antiproliferative activity against human BxPC3 cells after 48 hrs by MTT assay; format: functional, cell-based; details: BXPC-3, 48 h; procedure, shortened: as §3
PANC-1 [13] = assay: Induction of apoptosis in human PANC1 cells assessed as early apoptotic cells at 0.1 uM after 24 hrs by annexin V/propidium iodide staining-based flow cytometric method (reference value: 7.25%); format: functional
PANC-1 [14] = assay: Antitumor activity against human PANC1 cells xenografted in nude mouse assessed as inhibition of tumor weight at 60 mg/kg, ip administered every 2 days for 21 days relative to vehicle-treated control; format: functional; details: PANC-1, ip; procedure, shortened: as §2
[15] = Distribution co-efficient, log D of the compound at pH 7.4; format: physicochemical; details: buffer
Procedure, shortened: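 Intrinsic aqueous solubility and log D at pH 7.4 were measured on a pION Gemini Profiler.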

[16] = Half life in rat at 10 mg/kg, po after 0.083 to 24 hrs by LC-MS/MS method; format: ADME, organism-based; details: in vivo
PANC-1 [17] = assay: Induction of apoptosis in human PANC1 assessed as increase in cleaved PARP levels at 0.1 to 1 uM after 24 hrs by Western blot method; format: functional, cell-based; procedure, shortened: as §1
[18] = Effective permeability of the compound at pH 7.4 by PAMPA; format: ADME; details: read-out: Peff
Procedure, shortened: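 Effective permeability was measured by double-sink PAMPA on a pION PAMPA Explorer.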

PANC-1 [19] = assay: Anticlonogenic activity against human PANC1 cells after 2 weeks by crystal violet staining-based assay; format: functional, cell-based
Procedure, shortened: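 PANC-1 cells were seeded at 100 cells/well overnight, then exposed to graded compound concentrations for 14 days with medium changed every three days. Colonies were fixed in 10% ethanol for 10 min and stained with 0.5% crystal violet in 25% ethanol for 10 min. Plates were dried and scanned.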

PANC-1 [20] = assay: Induction of apoptosis in human PANC1 cells after 24 hrs by annexin V/propidium iodide staining-based flow cytometric method; format: functional, cell-based
HCT-116 [21] = assay: Antiproliferative activity against human HCT116 cells after 48 hrs by MTT assay; format: functional, cell-based; details: HCT-116, 48 h; procedure, shortened: as §3
[22] = Bioavailability in rat at 10 mg/kg, ip after 0.083 to 24 hrs by LC-MS/MS method; format: ADME, organism-based; details: in vivo
PANC-1 [23] = assay: Induction of apoptosis in human PANC1 cells assessed as late apoptotic cells at 2 uM after 24 hrs by annexin V/propidium iodide staining-based flow cytometric method (reference value: 2.65%); format: functional
PANC-1 [24] = assay: Induction of apoptosis in human PANC1 assessed as decrease in caspase-3 levels at 0.1 to 1 uM after 24 hrs by Western blot method; format: functional, cell-based; procedure, shortened: as §1
[25] = Plasma concentration in rat at 10 mg/kg, iv after 36 hrs by LC-MS/MS method; format: ADME, organism-based; procedure, shortened: as §4

Chain of Hypoxia-inducible factor 1-alpha (Homo sapiens) (Q16665 whole entry, looked up): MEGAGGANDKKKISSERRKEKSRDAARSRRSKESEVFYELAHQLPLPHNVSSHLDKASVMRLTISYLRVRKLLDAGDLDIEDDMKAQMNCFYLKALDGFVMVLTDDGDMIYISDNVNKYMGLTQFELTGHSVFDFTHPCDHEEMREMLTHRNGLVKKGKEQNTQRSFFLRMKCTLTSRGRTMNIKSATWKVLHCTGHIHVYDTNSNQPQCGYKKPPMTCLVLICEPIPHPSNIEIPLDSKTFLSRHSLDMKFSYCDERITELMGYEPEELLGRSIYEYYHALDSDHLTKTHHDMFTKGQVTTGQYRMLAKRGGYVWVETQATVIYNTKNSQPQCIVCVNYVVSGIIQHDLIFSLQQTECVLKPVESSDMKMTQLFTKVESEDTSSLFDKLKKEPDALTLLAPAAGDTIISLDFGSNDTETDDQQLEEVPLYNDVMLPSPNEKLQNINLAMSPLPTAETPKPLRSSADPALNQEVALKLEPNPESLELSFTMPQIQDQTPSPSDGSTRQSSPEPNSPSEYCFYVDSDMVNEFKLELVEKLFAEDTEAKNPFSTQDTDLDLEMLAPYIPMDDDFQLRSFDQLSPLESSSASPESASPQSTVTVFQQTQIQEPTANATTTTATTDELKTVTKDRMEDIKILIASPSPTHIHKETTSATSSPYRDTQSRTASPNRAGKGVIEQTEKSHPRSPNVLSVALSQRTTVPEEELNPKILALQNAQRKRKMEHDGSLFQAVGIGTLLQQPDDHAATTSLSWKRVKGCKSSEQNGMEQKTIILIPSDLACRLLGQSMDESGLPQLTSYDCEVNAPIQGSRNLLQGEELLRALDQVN

With `Cc1c(C(=O)NC2CCN(C)CC2)oc2ccc(N(Cc3ccc(Br)cc3)S(=O)(=O)c3ccc(Br)cc3)cc12` the Activity (PANC-1 [1]) was “Active”, the inhibition in vivo at 15 mg/kg (PANC-1 [2]) was 39% and the Activity (PANC-1 [3]) was 9.3%. For the same compound, the inhibition [4] was “Dose-dependent effect”, the viability at 0.1 µM (PANC-1 [5]) was 85.5% and the IC50 (MCF7) was 2390 nM. It also gave an AUC(0-t) [6] of 6220 ng·h/mL, an IC50 (HCT-116 [7]) of 1610 nM and a concentration at 36 h [8] greater than 10 ng/mL. The inhibition in vivo at 30 mg/kg (PANC-1 [9]) was 66.4%, the Activity (Mus musculus) was “Non-Toxic” and the Activity (PANC-1 [10]) was “Active”. It also gave an Activity (PANC-1 [11]) of 0.45%, a viability at 1 µM (PANC-1 [12]) of 50.6% and an IC50 (BXPC-3) of 650 nM. For the same compound, the Activity (PANC-1 [13]) was 4.45%, the inhibition in vivo at 60 mg/kg (PANC-1 [14]) was 75.8% and the logD [15] was 3.15. For the same compound, the half-life [16] was 6.63 h, the Activity (PANC-1 [17]) was “Active” and the Papp [18] was 6.54 ×10⁻⁶ cm/s. The Activity (PANC-1 [19]) was “Dose-dependent effect”, the Activity (PANC-1 [20]) was “Dose-dependent effect” and the IC50 (HCT-116 [21]) was 1810 nM. The bioavailability [22] was 86.1%, the Activity (PANC-1 [23]) was 51.15% and the Activity (PANC-1 [24]) was “Active”. It also gave a concentration at 36 h [25] greater than 10 ng/mL.
